Screening results (PubChem BioAssay)
This is a sample that favours compounds with a hit; in the whole collection about 0.77% have one here.
bIAP inhibitor = bovine intestinal alkaline phosphatase inhibitors, primary screen, selectivity assay for TNAP inhibitor project, biochemical, bovine IAP, CDP-star luminescence; alkaline phosphatase, intestinal [Bos taurus]; purified bovine IAP, 30 min; inhibition, % at 20 µM; 190,000 tested, under 10 active; AID 1019, 2008;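 active = over 50% inhibition of intestinal alkaline phosphatase at 20 µM in the single-dose screen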
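Assay system: bovine IAP enzyme; medium: DEA buffer 100 mM, pH 9.8, with MgCl2 1.0 mM, ZnCl2 0.02 mM; doses: 20 µM single dose; incubation: enzyme reaction for 30 min at room temperature; detection: CDP-star luminescence signal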
mIAP act = activators of mouse IAP, primary screen, biochemical, luminescence, uHTS | muIAP, CDP-Star luminescence, 30 min; stronger effect = higher value; 1 = vehicle-only enzyme signal, 0 = enzyme-free wells | 0.24% of 330,000 active | AID 2805, 2010 | intestinal alkaline phosphatase [Mus musculus] | activation factor at 10 µM;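 active = activation factor of at least 2 at 20 µM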
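Assay system: mouse IAP enzyme; Reagent: CDP-Star chemiluminescent phosphatase substrate; Compound: DMSO-dissolved test compounds; Incubation: 30 min, room temperature; Technique: luminescence from enzymatic CDP-Star hydrolysis; Controls: DMSO-only wells and no-enzyme negative control.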
mIAP block = inhibitors of mouse IAP, primary screen, biochemical, luminescence, uHTS. intestinal alkaline phosphatase [Mus musculus]. 0.2% of 330,000 active. inhibition, % at 10 µM. AID 2806, 2010. purified mouse IAP, CDP-Star luminescence, 30 min;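 active = inhibition of at least 40% at 10 µM in the primary screen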;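 also: plate controls were DMSO with enzyme for no effect and no enzyme wells for full effect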
bIAP activator = bovine intestinal alkaline phosphatase activators, primary screen, biochemical, bovine IAP, CDP-star luminescence. alkaline phosphatase, intestinal [Bos taurus]. purified bovine IAP, 30 min; stronger effect = higher value; fold of DMSO-control signal, blank-subtracted. activation factor at 20 µM. 0.17% of 200,000 active. AID 1016, 2008;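 active = activation factor of 2 or more at 20 µM, a signal rise over negative controls twice the positive control's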
hIAP act = human IAP activators, primary screen, biochemical, luminescence, uHTS | Intestinal-type alkaline phosphatase (Homo sapiens), P09923 | 0.16% of 330,000 active | purified human IAP, CDP-Star luminescence, 30 min; stronger effect = higher value; 1 = vehicle-only enzyme, 0 = enzyme-free background | AID 2524, 2010 | activation factor at 10 µM;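 active = activation factor of the enzyme at least 2-fold when tested at 20 µM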
Target sequence (P09923 whole entry, looked up): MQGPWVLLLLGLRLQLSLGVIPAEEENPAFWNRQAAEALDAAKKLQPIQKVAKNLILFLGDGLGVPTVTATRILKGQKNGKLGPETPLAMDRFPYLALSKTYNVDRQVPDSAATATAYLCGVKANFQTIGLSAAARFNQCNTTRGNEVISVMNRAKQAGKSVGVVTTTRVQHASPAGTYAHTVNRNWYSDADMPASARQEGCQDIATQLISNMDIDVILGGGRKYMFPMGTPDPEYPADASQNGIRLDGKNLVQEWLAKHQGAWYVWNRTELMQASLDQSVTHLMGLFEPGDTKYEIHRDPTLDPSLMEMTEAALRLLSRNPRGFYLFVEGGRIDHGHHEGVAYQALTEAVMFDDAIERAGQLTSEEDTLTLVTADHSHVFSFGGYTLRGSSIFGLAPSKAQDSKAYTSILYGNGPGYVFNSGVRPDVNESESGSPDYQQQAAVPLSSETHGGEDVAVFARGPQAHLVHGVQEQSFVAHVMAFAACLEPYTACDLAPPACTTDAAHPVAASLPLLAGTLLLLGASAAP
hIAP inh = human IAP inhibitors, primary screen, biochemical, luminescence, uHTS; Intestinal-type alkaline phosphatase (Homo sapiens), P09923; purified IAP, CDP-Star luminescence, 30 min; inhibition, % at 10 µM; 0.12% of 330,000 active; AID 2544, 2010;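 active = inhibition reaching a set limit with compound at 10 µM in the primary screen, cut at about 35% in these data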;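 also: plate controls were DMSO wells with enzyme for no effect and no-enzyme buffer wells for full effect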
* hit, by the source's call.

`COc1cccc(/C=N/n2c(-c3n[nH]c4c3CCC4)n[nH]c2=S)c1O` gave bIAP inhibitor 7, mIAP act 0.78, mIAP block 22, bIAP activator 0.9, hIAP act 0.98 and hIAP inh 2.
CNC[C@H]1Oc2ccc(NC(=O)Nc3ccc4c(c3)OCO4)cc2C(=O)N([C@H](C)CO)C[C@@H]1C was read as mIAP act 2.2*, mIAP block -116, hIAP act 1 and hIAP inh -4.
Cc1ccc(S(=O)(=O)N(C)C)cc1NC(=O)Nc1ccccc1F was read as mIAP act 1.6, mIAP block -58, hIAP act 1.4 and hIAP inh -43.
`O=C(NCCN1CCN(Cc2ccccc2)CC1)Nc1cc(Cl)cc(Cl)c1` gave mIAP act 2*, mIAP block -102, hIAP act 1 and hIAP inh -4.
For CC(C)(C)CC(C)(C)NC(=S)Nc1ccc(S(=O)(=O)N2CCOCC2)cc1 the results were bIAP inhibitor -3, mIAP act 2.2*, mIAP block -115, bIAP activator 1, hIAP act 0.92 and hIAP inh 8.
For Cc1ccc(O)c(-c2cc(C(=O)NCc3ccncc3)[nH]n2)c1 the results were bIAP inhibitor -106, mIAP act 0.98, mIAP block 2, bIAP activator 2.1*, hIAP act 1 and hIAP inh 0.
Screening Cc1ccc(NC(=O)CSc2nc3ccccc3c(=O)n2CCCN2CCCCC2)cc1Cl returned bIAP inhibitor -162, mIAP act 1.5, mIAP block -46, bIAP activator 2.6*, hIAP act 1.3 and hIAP inh -33.
Screening COc1cccc(C2CN(c3ccc(F)cc3F)N=C2c2cccs2)c1OC (centres undefined) returned bIAP inhibitor 10, mIAP act 2*, mIAP block -104, bIAP activator 0.9, hIAP act 1 and hIAP inh -3.
O=c1cc(-c2ccc(O)cc2)oc2c(C3OCC(O)C(O)C3O)c(O)c(C3OC(CO)C(O)C(O)C3O)c(O)c12 (centres undefined) was read as mIAP act 0.57, mIAP block 43*, hIAP act 1 and hIAP inh -1.
Screening N#CCc1ccc(NC(=O)Nc2cccc3ccccc23)cc1 returned mIAP act 2.1*, mIAP block -110, hIAP act 1.3 and hIAP inh -27.
Screening Cn1nc(OC(=O)Nc2ccccc2)cc1C(F)(F)F returned bIAP inhibitor 9, mIAP act 1.1, mIAP block -14, bIAP activator 0.9, hIAP act 1.3 and hIAP inh -34.
O=C(CSc1ncccn1)Nc1ccccc1 was read as bIAP inhibitor 5, mIAP act 0.93, mIAP block 7, bIAP activator 0.9, hIAP act 0.98 and hIAP inh 2.
Screening Cc1ccc(NC(=S)NC2CC3CCC(C2)N3Cc2ccco2)cc1C (centres undefined) returned bIAP inhibitor 0, mIAP act 1.4, mIAP block -42, bIAP activator 1, hIAP act 1.2 and hIAP inh -19.
`CC(OC(=O)/C=C/c1ccccc1Cl)C(=O)NC1CCCCC1C` (centres undefined) gave mIAP act 0.98, mIAP block 2, hIAP act 1.1 and hIAP inh -10.
Screening C[C@H](CO)N1C[C@H](C)[C@@H](CN(C)C(=O)Nc2ccc(C(F)(F)F)cc2)Oc2ccc(NC(=O)Nc3ccc(C(F)(F)F)cc3)cc2C1=O returned mIAP act 1.5, mIAP block -50, hIAP act 1.1 and hIAP inh -9.
For COc1ccccc1NS(=O)(=O)c1cc(NC(C)=O)ccc1N1CCCCC1 the results were bIAP inhibitor -11, mIAP act 1, mIAP block 0, bIAP activator 1.1, hIAP act 1.2 and hIAP inh -24.
`Cc1ccc(NC(=O)Nc2cccc3ccccc23)cc1` gave mIAP act 1.2, mIAP block -20, hIAP act 1 and hIAP inh 0.
Screening COc1ccccc1NC(=O)C[n+]1ccccc1C returned mIAP act 1.1, mIAP block -5, hIAP act 1.1 and hIAP inh -6.
`CC(C)N=c1cc2n(-c3ccc(Cl)cc3)c3ccccc3nc-2cc1Nc1ccc(Cl)cc1` gave mIAP act 0.65, mIAP block 35, hIAP act 0.61 and hIAP inh 39*.
COC(=O)c1ccc(OC(=O)CCN2c3ccccc3Sc3ccccc32)cc1 was read as bIAP inhibitor -414, mIAP act 1, mIAP block 0, bIAP activator 5.1*, hIAP act 0.93 and hIAP inh 7.
`CN(C)Cc1ccccc1Sc1cccc2ccccc12` gave bIAP inhibitor -127 and bIAP activator 2.3*.
O=C(NCc1ccccc1)c1onc(CSc2ccc(F)c(F)c2)c1C(=O)NCc1ccccc1 was read as mIAP act 0.99, mIAP block 1, hIAP act 1 and hIAP inh -4.
Screening S=C(NCCCc1ccccc1)Nc1ccccc1 returned mIAP act 1.2, mIAP block -18, hIAP act 1.1 and hIAP inh -13.
`CC(/C=C/c1ccco1)=N\NC(=O)c1cc(C)[nH]n1` gave bIAP inhibitor -25, mIAP act 0.59, mIAP block 41*, bIAP activator 1.2, hIAP act 1.2 and hIAP inh -22.
For O=C(Cc1cccc2ccccc12)N/N=C/c1ccc(F)cc1 the results were bIAP inhibitor 4, mIAP act 1, mIAP block -3, bIAP activator 1, hIAP act 0.96 and hIAP inh 4.
Cc1ccc(NC(=O)CN(C(=O)N2CCN(C)CC2)S(=O)(=O)c2ccc(C)cc2)cc1 was read as mIAP act 0.97, mIAP block 3, hIAP act 0.92 and hIAP inh 8.
`COc1ccc(NC(=O)NC2CCCc3ccccc32)c(OC)c1` (centres undefined) gave mIAP act 1.1, mIAP block -13, hIAP act 1 and hIAP inh -4.
